Results reported in ChEMBL document CHEMBL1121970, “Potential radiosensitizing agents. 5. 2-Substituted benzimidazole derivatives” (1982).

Experiments:
[1] = Sensitizer enhancement ratio was determined by dividing the Do value obtained from the control radiation survival curve by the Do value obtained from the radiation survival curve; assay type: functional
V79 = test: Inhibitory activity against hypoxic Chinese hamster cells(V-79) in culture by colony formation assay; assay type: functional; details: Cricetulus griseus, read-out: ED50 (the source's name)
CHO [2] = test: Radiosensitizing activity against chinese hamster cells was determined in the presence of the sensitizer under nitrogen at a concentration of 1.0 mM; assay type: functional, Cricetulus griseus
In short: (§1)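 V-79 Chinese hamster monolayers (exponentially growing, MEM with 15% fetal calf serum), about 200 cells per dish. Made hypoxic by purging sealed containers with 95% N2/5% CO2 for 1 h. Drug at maximum nontoxic concentration (1 mM or less) for 2 h at 37 °C. Cobalt-60 irradiation, 1400 rad, at room temperature. Medium replaced, colonies counted after 6 days; % survival.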

CHO [3] = test: Radiosensitizing activity against chinese hamster cells was determined in the presence of the sensitizer under nitrogen at a concentration of 0.010 mM; assay type: functional, Cricetulus griseus; in short: as §1
[4] = Sensitizer enhancement ratio(SER) was determined; assay type: functional

Row | Structure (SMILES) | SER [1] | EC50 (V79) | Survivals (CHO [2]) | Survivals (CHO [3]) | SER [4]
1 | COCC(O)Cn1c(C#N)nc2ccccc21 (stereo unspecified) | 1 | 1200 µM | 23% | – | –
2 | COCC(O)Cn1c(C(C)=O)nc2cc([N+](=O)[O-])ccc21 (stereo unspecified) | 1.2 | > 5000 µM | 11.3% | – | –
3 | CCOC(=O)Cn1c([N+](=O)[O-])nc2ccc([N+](=O)[O-])cc21 | – | 6 µM | – | 22.9% | 1
4 | COCC(O)Cn1c(C(F)(F)F)nc2cc([N+](=O)[O-])ccc21 (stereo unspecified) | 1.4 | > 5000 µM | 13.8% | – | –
5 | CCOC(=O)Cn1c([N+](=O)[O-])nc2ccccc21 | 2.3 | 300 µM | 2.7% | – | –
6 | COCC(O)Cn1c([N+](=O)[O-])nc2ccccc21 (stereo unspecified) | 2 | 4800 µM | 9.4% | – | –
7 | CCOC(=O)Cn1c([N+](=O)[O-])nc2cc([N+](=O)[O-])ccc21 | – | 16 µM | 26.7% | – | 1
8 | COCC(O)Cn1c(C(N)=O)nc2ccccc21 (stereo unspecified) | 1.1 | > 5000 µM | 21% | – | –
9 | COCC(O)Cn1c(S(C)(=O)=O)nc2ccccc21 (stereo unspecified) | 1 | 3200 µM | 25.8% | – | –
10 | COCC(O)Cn1c(C(F)(F)F)nc2ccc([N+](=O)[O-])cc21 (stereo unspecified) | 1.2 | 3000 µM | 17.6% | – | –
11 | COCC(O)Cn1c(C(C)=O)nc2ccccc21 (stereo unspecified) | 1 | > 5000 µM | 23% | – | –
12 | COCC(O)Cn1c(C(F)(F)F)nc2ccccc21 (stereo unspecified) | 1.1 | > 5000 µM | 22% | – | –
